Our source for the Activity values is ChEMBL document CHEMBL3112443, “Development of new LXR modulators that regulate LXR target genes and reduce lipogenesis in human cell models” (Eur J Med Chem, 2014).

Activity calls are given as the source filed them. The rule behind the calls is not given here.

The target in test [1] is T1, Liver X receptor (Homo sapiens) (UniProt Q13133+P55055). Description: Modulation of LXR in human HepG2 cells assessed as reduction of T0901317-induced lipogenesis using [1-14C]acetate at 1 uM after 24 h by scintillation counting.
Test [2] addresses T1, Liver X receptor (Homo sapiens). Nature of the test: Modulation of LXR in human myotubes assessed as increase of ABCA1 mRNA expression at 10 uM after 4 days by qPCR analysis. In general terms: In qPCR the cycle at which signal appears reflects the starting amount.
The target is the same in test [3]. Description: Modulation of LXR in human myotubes assessed as reduction of T0901317-induced lipogenesis using [1-14C]acetate at 10 uM after 4 days by scintillation counting.
Test [4] shares this target. Description: Modulation of LXR in human myotubes assessed as decrease of T0901317-induced ABCA1 mRNA expression at 10 uM after 4 days by qPCR analysis. In short, it runs like this: (§1)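 Cells given 1 mM T0901317 (so in the source) together with […] test compound; DMSO 0.1% vehicle. Myotubes treated 4 days, HepG2 24 h. Total RNA reverse-transcribed with hexamer primers, then SYBR Green qPCR. Expression normalized to 36B4 and given as fold change vs DMSO control, mean ± SEM, n = 3–11 separate experiments, at least 3 parallels each.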

Test [5] shares this target. Nature of the test: Modulation of LXR in human HepG2 cells assessed as decrease of T0901317-induced ABCA1 mRNA expression at 10 uM after 4 days by qPCR analysis. It is filed as cell-based.
The target is the same in test [6]. Description: Modulation of LXR in human myotubes assessed as increase of ABCA1 mRNA expression at 10 uM after 4 days by qPCR analysis. The essentials:
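Primary human myotubes (satellite cells from abdominal muscle of 6 healthy donors, differentiated 7 days at 5.5 mM glucose, 25 pM insulin) treated with compound or 0.1% DMSO for 4 days. Total RNA reverse-transcribed with hexamer primers; SYBR Green qPCR. ABCA1 normalised to 36B4 and reported as fold change versus DMSO, mean ± SEM, n = 3–11.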

The target is the same in test [7]. Nature of the test: Modulation of LXR in human myotubes assessed as decrease of T0901317-induced FAS mRNA expression at 10 uM after 4 days by qPCR analysis. In short, it runs like this: as §1
Test [8] shares this target. Description: Modulation of LXR in human myotubes assessed as increase of D-[14C(U)]deoxy-D-glucose uptake at 1 to 50 uM after 4 days by scintillation counting. It is filed as protein assay. In short, it runs like this:
(§2)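 Primary myotubes, 7 days differentiated, treated 4 days with compounds in 0.1% DMSO. Then given D-[14C(U)]deoxy-D-glucose (100 mM as printed) for 4 h. Washed twice with ice-cold PBS, lysed in 0.1 M NaOH and counted by liquid scintillation. Uptake normalized to protein; mean ± SEM of separate experiments, at least 3 parallels each.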

Test [9] shares this target. Description: Modulation of LXR in human myotubes assessed as increase of T0901317-induced lipogenesis using [1-14C]acetate at 1 uM after 4 days by scintillation counting. It is filed as protein assay. In short, it runs like this:
(§3)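 Primary myotubes from satellite cells of 6 healthy donors, used after 7 days of differentiation. Treated 4 days with compounds ± T0901317 in 0.1% DMSO, then labelled 24 h with [1-14C]acetate (100 mM as printed). Lysed in NaOH; total lipids isolated by hydrophobic filtration and scintillation-counted. Normalized to protein; fold vs control, mean ± SEM, n = 3–6; dose–response n = 6.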

The target is the same in test [10]. Nature of the test: Modulation of LXR in human HepG2 cells assessed as decrease of T0901317-induced SCD1 mRNA expression at 10 uM after 4 days by qPCR analysis. Type of test: cell-based.
Test [11] shares this target. Nature of the test: Modulation of LXR in human HepG2 cells assessed as decrease of T0901317-induced FAS mRNA expression at 10 uM after 4 days by qPCR analysis. Type of test: cell-based.
For test [12] the target is unchanged. Description: Modulation of LXR in human myotubes assessed as decrease of T0901317-induced SCD1 mRNA expression at 10 uM after 4 days by qPCR analysis. The essentials: as §1
For test [13] the target is unchanged. Description: Modulation of LXR in human myotubes assessed as reduction of lipogenesis using [1-14C]acetate after 4 days by scintillation counting. It is filed as protein assay. In short, it runs like this: as §3
The target is the same in test [14]. Description: Modulation of LXR in human myotubes assessed as increase of D-[14C(U)]deoxy-D-glucose uptake at 1 uM after 4 days by scintillation counting. Type of test: protein assay. In short, it runs like this:
as §2

For test [15] the target is unchanged. Description: Modulation of LXR in human myotubes assessed as increase of D-[14C(U)]deoxy-D-glucose uptake after 4 days by scintillation counting. It is filed as protein assay. The essentials:
as §2

Test [16] shares this target. Description: Modulation of LXR in human HepG2 cells assessed as reduction of lipogenesis using [1-14C]acetate at 1 uM after 24 h by scintillation counting.
Test [17] shares this target. Nature of the test: Modulation of LXR in human HepG2 cells assessed as reduction of T0901317-induced lipogenesis using [1-14C]acetate at 1 uM after 4 days by scintillation counting. It is filed as cell-based.
Test [18] has the same target. Nature of the test: Modulation of LXR in human myotubes assessed as increase of D-[14C(U)]deoxy-D-glucose uptake at 50 uM after 4 days by scintillation counting. It is filed as protein assay. The essentials: as §2

For `CC(C)CC[C@H](O)[C@@H](C)[C@H]1CC[C@H]2[C@@H]3CC=C4C[C@@H](O)CC[C@]4(C)[C@H]3CC[C@]12C`, the result in test [1], in [2], in [3] and in test [6] was Active. The outcome in test [4] and in [5] was inactive.

In the case of `CCCCCCN(CCCCCC)S(=O)(=O)c1ccc(COC[C@H](C)[C@@H](O)CCC(C)C)cc1`, the outcome in [7], in test [8], in test [4], in [10], in test [11] and in test [5] was inactive. In test [12], the outcome was inactive. Further, the result in test [9] was Active.

Take `CC(C)CC[C@H](O)[C@@H](C)COCc1ccc(S(=O)(=O)N(COCC[Si](C)(C)C)COCC[Si](C)(C)C)cc1`: the Activity entry in test [13] and in test [15] was “Dose-dependent effect” each time. In addition, the outcome in [9], in test [10], in test [14], in test [12] and in [16] was Active.

As for `CC(C)CC[C@H](O)[C@@H](C)COCc1ccc(S(=O)(=O)N(C)C2CCCCC2)cc1`, the outcome in test [7], in test [10], in [11] and in [12] was inactive. The result in test [9], in [4], in test [14] and in test [5] was Active. Further, the Activity entry in test [15] is “Dose-dependent effect”.

For the molecule `COc1ccc2cc(COC[C@H](C)[C@@H](O)CCC(C)C)ccc2c1`, the outcome in [17], in [7], in test [18], in [9], in test [10] and in test [11] was Active. The outcome in test [12] was Active. In addition, the Activity entry in test [15] is “Dose-dependent effect”.
